Laboratory results: paper PMC4340355 (ACS Chemical Biology, 2014)
Read-outs that look alike come from different tables or passages of the source. Peptide text beside a SMILES is read from it. * marks the point of attachment. Cbz = O=C(OCc1ccccc1)*

How the values were obtained:
Assay type in all cases: biochemical
[1] = target: T1, caspase-like (CaL) activity of rabbit proteasome fraction II (Oryctolagus cuniculus, UniProt A0A5F9DQW2); experiment: Inhibition of proteasome-catalyzed hydrolysis of CaL sensor CaL1–633
T1 sequence (A0A5F9DQW2 1-212): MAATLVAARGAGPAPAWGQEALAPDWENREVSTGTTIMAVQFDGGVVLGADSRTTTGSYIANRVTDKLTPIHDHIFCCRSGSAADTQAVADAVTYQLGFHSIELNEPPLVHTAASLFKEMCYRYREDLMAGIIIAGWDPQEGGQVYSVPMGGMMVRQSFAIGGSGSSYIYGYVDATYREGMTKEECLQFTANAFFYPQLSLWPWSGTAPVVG

[2] = target: T2, chymotrypsin-like (ChL) activity of rabbit proteasome fraction II (Oryctolagus cuniculus, UniProt G1T4Q9); experiment: Inhibition of proteasome-catalyzed hydrolysis of ChL sensor ChL1–488
T2 sequence (G1T4Q9 1-263): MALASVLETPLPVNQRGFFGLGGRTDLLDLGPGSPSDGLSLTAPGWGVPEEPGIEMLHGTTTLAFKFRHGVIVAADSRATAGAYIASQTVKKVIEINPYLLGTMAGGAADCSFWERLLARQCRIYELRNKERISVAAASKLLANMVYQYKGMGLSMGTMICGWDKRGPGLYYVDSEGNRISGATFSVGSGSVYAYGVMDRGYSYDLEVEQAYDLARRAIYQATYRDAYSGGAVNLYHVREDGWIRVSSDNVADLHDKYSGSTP

[3] = test system: rabbit proteasome fraction II; experiment: Rate of proteolysis
Method in brief: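 Fluorescence followed 2 h at RT. Rate came from a linear fit to the first 10% substrate consumption. FU were converted to μmol via overnight-spiked fold change and a standard line. No-enzyme controls were run. Values are mean ± SD of triplicates.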

[4] = target: yeast proteasome CaL mutant (Saccharomyces cerevisiae, UniProt P25043+P30656+P38624); experiment: Rate of sensor cleavage by yeast deficient lysate, CaL mutant
proteasome = test system: proteasome

| Molecule | IC50 [1] [µM] | IC50 [2] [µM] | specific activity ([3]; 2.5 μM sensor) [nmol min^–1 mg^–1 enzyme] | specific activity ([3]; 5 μM sensor) [nmol min^–1 mg^–1 enzyme] | proteolysis by the proteasome containing the mutation in the CaL subunit [4] | effect on TL activity (proteasome; in the presence of CaL1–633) | reduction of the rate of proteolysis of ChL1–488 (proteasome; in the presence of CaL1–633) | reduction of the rate of proteolysis of ChL1–488 (proteasome; in the presence of TL1–550) | effect on CaL activity (proteasome; in the presence of TL1–550) | enhancement of the rate of TL1–550 hydrolysis (proteasome; when ChL1–488 is present) |
| --- | --- | --- | --- | --- | --- | --- | --- | --- | --- | --- |
| CC(C)C[C@@H](C=O)NC(=O)[C@H](CC(C)C)NC(=O)[C@H](CC(C)C)NC(=O)OCc1ccccc1 [MG132] (Cbz-Leu-Leu-Leu-aldehyde) | 180 ± 150 | 0.62 ± 0.06 |  |  |  |  |  |  |  |  |
| DyLight633–nLPnLDK(AB40) [CaL1–633] |  |  | 0.03 ± 0.001 | 0.02 ± 0.002 | not proteolyzed | reduced |  |  |  |  |
| FAM–HHSLK(AB40) [ChL1–488] |  |  | 0.22 ± 0.02 | 0.31 ± 0.03 |  |  | up to 90% | up to 50% |  |  |
| TAMRA–LRRK(AB40) [TL1–550] |  |  | 0.05 ± 0.003 | 0.06 ± 0.001 |  |  |  |  | impaired | up to 5 fold |
